The text below walks through data of ChEMBL document CHEMBL1773010, “Cytotoxic and apoptosis-inducing activities of limonoids from the seeds of Azadirachta indica (neem)” (J Nat Prod, 2011).

Where only a bound is given, the exact number is not on record here.

Holding throughout (format): functional, cell-based
Assay [1] concerns SK-BR-3. The experiment in a line: Cytotoxicity against human SK-BR-3 cells assessed as cell viability after 48 hrs by MTT assay. The following applies: SK-BR-3, 48 h. Summed up:
(§1)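 Cells seeded at 3 × 10^3 per well and exposed to compounds from 1 × 10^-4 to 1 × 10^-6 M for 48 h. MTT was then added for 3 h, formazan dissolved in 0.04 M HCl in 2-propanol, and absorbance read at 570 nm against 630 nm. IC50 is the concentration giving 50% growth inhibition, from triplicate assays.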

Assay [2] can be described thus: Cytotoxicity against human AZ-521 cells assessed as cell viability after 48 hrs by MTT assay. Conditions: AZ-521, 48 h. Summed up: as §1
(In general: Tetrazolium assays rely on reduction of a dye to a coloured formazan, in cell work by metabolically active cells.)

Assay [3] is described as follows: Cytotoxicity against human CRL1579 cells assessed as cell viability after 48 hrs by MTT assay. In outline:
as §1

The subject of assay [4] is HL-60. The assay is described as follows: Cytotoxicity against human HL60 cells assessed as cell viability after 48 hrs by MTT assay. The following applies: HL-60, 48 h. In outline: as §1
Assay [5] relates to A549. The experiment in a line: Cytotoxicity against human A549 cells assessed as cell viability after 48 hrs by MTT assay. The following applies: A549, 48 h. In outline:
as §1

Take `COC(=O)C[C@H]1[C@]2(C)C3=C(C)[C@H](c4ccoc4)C[C@H]3O[C@@H]2[C@@H]2OC[C@]3(C)[C@H](OC(C)=O)C[C@H](OC(=O)/C=C/c4ccccc4)[C@@]1(C)[C@@H]23` [OHCHININ ACETATE]: the IC50 is over 20 µM in assay [1]; over 20 µM in assay [2]; over 20 µM in assay [3]; 9.9 µM in assay [4]; over 20 µM in assay [5].
As to `CC(=O)O[C@@H]1C[C@H]2C(C)(C)C(=O)C=C[C@]2(C)[C@H]2CC[C@@]3(C)OC(=O)C=C3[C@@]21C`, the IC50 in assay [1], in assay [2], in assay [3], in assay [4] and in assay [5] was over 20 µM in each case.
Regarding `CCC(C)C(=O)O[C@H]1C[C@@H](OC(C)=O)[C@@]2(C(=O)OC)CO[C@H]3[C@@H](O)[C@@](C)([C@]45O[C@@]4(C)C4CC5O[C@@H]5C[C@@H](OC)C[C@]45O)[C@@H]4[C@@H](C(=O)OC)OC[C@@]14[C@@H]32` (some centres undefined), the IC50 in assay [1], in assay [2], in assay [3], in assay [4] and in assay [5] was over 20 µM in each case.
For the molecule `CC(=O)O[C@H]1C[C@@H](OC(C)=O)[C@@]2(C)CO[C@@H]3[C@@H](O)[C@@]4(C)C5=CC[C@@H](c6ccoc6)[C@]5(C)CC[C@@H]4[C@]1(C)[C@@H]32`, the IC50 is over 20 µM in assay [1]; 14.8 µM in assay [2]; over 20 µM in assay [3]; 15.3 µM in assay [4]; over 20 µM in assay [5].
Turning to `CC(=O)O[C@@H]1C[C@H]2C(C)(C)C(=O)C=C[C@]2(C)[C@H]2CC[C@]3(C)C(=CC(=O)[C@H]3c3ccoc3)[C@@]21C` [AZADIRADIONE], the IC50 is 15.9 µM in assay [1]; over 20 µM in assay [2]; over 20 µM in assay [3]; 14.7 µM in assay [4]; over 20 µM in assay [5].
Regarding `CC(=O)O[C@@H]1C[C@H]2C(C)(C)C(=O)C=C[C@]2(C)[C@H]2CC[C@]3(C)C(=CC[C@H]3[C@H]3COC(=O)C3)[C@@]21C`, the IC50 in assay [1], in assay [2], in assay [3], in assay [4] and in assay [5] was over 20 µM throughout.
With `CC1(C)C(=O)C=C[C@]2(C)[C@H]3CC[C@@]4(C)[C@H](c5ccoc5)OC(=O)[C@H]5O[C@]54[C@]3(C)[C@H](O)C[C@@H]12` [DEACETYLGEDUNIN], the IC50 in assay [1] was 12 µM; in assay [2] it was 16.9 µM; in assay [3] it was over 20 µM; in assay [4], over 20 µM; in assay [5] it was over 20 µM.
For the molecule `O=c1[nH]cc(F)c(=O)[nH]1` [FLUOROURACIL], the IC50 is over 20 µM in assay [1]; over 20 µM in assay [2]; over 20 µM in assay [3]; 9.1 µM in assay [4]; over 20 µM in assay [5].
On to `CC1(C)C(=O)C=C[C@]2(C)[C@H]3CC[C@]4(C)C(=CC(=O)O[C@@]4(O)c4ccoc4)[C@]3(C)[C@H](O)C[C@@H]12`, for which the IC50 in assay [1], in assay [2], in assay [3], in assay [4] and in assay [5] was over 20 µM throughout.
For `CCC(C)C(=O)O[C@H]1C[C@@H](OC(C)=O)[C@@]2(C)CO[C@H]3[C@H]4O[C@@H]5C[C@@H](c6ccoc6)C(C)=C5[C@@]4(C)[C@H](CC(=O)OC)[C@]1(C)[C@@H]32` (some centres undefined), the IC50 is over 20 µM in assay [1]; over 20 µM in assay [2]; over 20 µM in assay [3]; 17.1 µM in assay [4]; over 20 µM in assay [5].
`CC(=O)O[C@@H]1C[C@H]2C(C)(C)C(=O)C=C[C@]2(C)[C@H]2CC[C@@]3(C)[C@H](c4ccoc4)C(=O)[C@H]4O[C@]43[C@@]21C` [EPOXYAZADIRADIONE]: the concentration for half-maximal inhibition (IC50) in assay [1] was 12.3 µM; in assay [2], over 20 µM; in assay [3] it was over 20 µM; in assay [4], 9.3 µM; in assay [5], over 20 µM.
Turning to `COC(=O)C[C@H]1[C@]2(C)C3=C(C)[C@H](c4ccoc4)C[C@H]3O[C@@H]2[C@H](O)[C@@H]2[C@]1(C)C(=O)C=C[C@@]2(C)C(=O)OC` [DEACETYLNIMBIN], the IC50 in assay [1] is over 20 µM; in assay [2], over 20 µM; in assay [3], over 20 µM; in assay [4], 11.6 µM; in assay [5], over 20 µM.
Take `COC(=O)C[C@H]1[C@]2(C)C3=C(C)[C@H](c4ccoc4)C[C@H]3O[C@@H]2[C@H](OC(C)=O)[C@@H]2[C@]1(C)C(=O)C=C[C@@]2(C)O`: the IC50 in assay [1], in assay [2], in assay [3], in assay [4] and in assay [5] was over 20 µM in each case.
As to `CC1(C)C(=O)C=C[C@]2(C)[C@H]3CC[C@]4(C)C(=CC(=O)[C@H]4c4ccoc4)[C@]3(C)[C@H](O)C[C@@H]12` [NIMBOCINOL], the IC50 in assay [1], in assay [2], in assay [3], in assay [4] and in assay [5] was over 20 µM throughout.
For `C/C=C(/C)C(=O)O[C@H]1C[C@@H](OC(C)=O)[C@@]2(C)CO[C@H]3[C@H]4O[C@@H]5C[C@@H](c6ccoc6)C(C)=C5[C@@]4(C)[C@H](CC(=O)OC)[C@]1(C)[C@@H]32` [SALANNIN], the IC50 in assay [1], in assay [2], in assay [3], in assay [4] and in assay [5] was over 20 µM each time.
With `CCC(C)C(=O)O[C@H]1C[C@@H](OC(C)=O)[C@@]2(C(=O)OC)CO[C@H]3[C@@H](O)[C@@](C)([C@]45O[C@@]4(C)C4CC5O[C@@H]5C[C@H](OC)C[C@]45O)[C@@H]4[C@@H](C(=O)OC)OC[C@@]14[C@@H]32` (some centres undefined) [VEPAOL], the IC50 in assay [1], in assay [2], in assay [3], in assay [4] and in assay [5] was over 20 µM each time.
As for `CC(=O)O[C@@H]1C[C@H]2C(C)(C)C(=O)C=C[C@]2(C)[C@H]2CC[C@@]3(C)C(c4ccoc4)=C(O)C(=O)[C@H]3[C@@]21C`, the IC50 in assay [1], in assay [2], in assay [3], in assay [4] and in assay [5] was over 20 µM each time.
With `C/C=C(/C)C(=O)O[C@H]1C[C@@H](OC(C)=O)[C@@]2(C)CO[C@H]3[C@H]4O[C@@H]5CC(=O)C(C)=C5[C@@]4(C)[C@H](CC(=O)OC)[C@]1(C)[C@@H]32`, the IC50 in assay [1], in assay [2], in assay [3], in assay [4] and in assay [5] was over 20 µM in each case.
With `COC(=O)C[C@H]1[C@]2(C)C3=C(C)[C@H](c4ccoc4)C[C@H]3O[C@@H]2[C@H](OC(C)=O)[C@@H]2[C@]1(C)C(=O)C=C[C@@]2(C)C(=O)OC` [NIMBIN], the IC50 is over 20 µM in assay [1], over 20 µM in assay [2], 15.9 µM in assay [3] and over 20 µM in assay [5].

As usually defined, the IC50 is the midpoint of a concentration-inhibition curve.
